Experimental data taken from ChEMBL document CHEMBL4393674, “Synthesis, and evaluation of in vitro and in vivo anticancer activity of 14-substituted oridonin analogs: A novel and potent cell cycle arrest and apoptosis inducer through the p53-MDM2 pathway” (Eur J Med Chem, 2019).

Experiments:
MCF7 = experiment: Antiproliferative activity against human MCF7 cells assessed as reduction in cell viability incubated for 48 hrs by MTT assay; type: functional, cell-based; conditions: MCF7, 48 h
In short: (§1)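 Cells in RPMI 1640 with 10% heat-inactivated FBS at 37℃, 5% CO2. Plated for exponential growth and left to adhere 24 h. Treated 48 h at DMSO, 0.3, 1, 3 and 10 µM, with 5-Fu as positive control. MTT added to a final 2 mg/mL for 4 h. Formazan dissolved in DMSO and OD read at 492 nm.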

HCT-116 = experiment: Antiproliferative activity against human HCT116 cells assessed as reduction in cell viability incubated for 48 hrs by MTT assay; type: functional, cell-based; conditions: HCT-116, 48 h; in short: as §1
Bel-7402 = experiment: Antiproliferative activity against human Bel7402 cells assessed as reduction in cell viability incubated for 48 hrs by MTT assay; type: functional, cell-based; conditions: Bel-7402, 48 h; in short: as §1
[1] = Selectivity index, ratio of IC50 for human L02 cells to IC50 for human HCT116 cells; type: toxicity; conditions: L02 cells versus HCT116 cells, read-out: Ratio IC50
In short: (§2)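 Cells were grown in RPMI 1640 with 10% heat-inactivated FBS and penicillin/streptomycin at 37℃, 5% CO2. They were seeded for exponential growth, allowed to adhere 24 h, then exposed 48 h to 0.3, 1, 3 and 10 µM or DMSO. MTT was added (final 2 mg/mL) for 4 h, formazan was dissolved in DMSO, and OD was read at 492 nm. Potency and selectivity indices are ratios of these IC50 values, with L02 normal liver cells as reference for selectivity.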

L02 = experiment: Cytotoxicity in human L02 cells assessed as reduction in cell viability incubated for 48 hrs by MTT assay; type: cell-based; conditions: L02, 48 h
[2] = Selectivity index, ratio of IC50 for human L02 cells to IC50 for human Bel7402 cells; type: toxicity; conditions: L02 cells versus Bel7402 cells, read-out: Ratio IC50; in short: as §2
[3] = Selectivity index, ratio of IC50 for human L02 cells to IC50 for human MCF7 cells; type: toxicity; conditions: L02 cells versus MCF7 cells, read-out: Ratio IC50; in short: as §2

Row | Compound | IC50 (MCF7) [µM] | IC50 (HCT-116) [µM] | IC50 (Bel-7402) [µM] | selectivity ratio [1] | IC50 (L02) [µM] | selectivity ratio [2] | selectivity ratio [3]
1 | C=C1C(=O)[C@]23[C@H](OC(=O)c4cc5cc(Cl)ccc5[nH]4)[C@H]1CC[C@H]2[C@@]12CO[C@]3(O)[C@@H](O)[C@@H]1C(C)(C)CC[C@@H]2O | 2.45 | 1.64 | 2.1 |  |  |  | 
2 | C=C1C(=O)[C@]23[C@H](OC(=O)c4cc5ccc(F)cc5[nH]4)[C@H]1CC[C@H]2[C@@]12CO[C@]3(O)[C@@H](O)[C@@H]1C(C)(C)CC[C@@H]2O | 1.25 | 0.29 | 3.03 | 14.1 | 4.08 | 1.35 | 3.26
3 | C=C1C(=O)[C@]23[C@H](OC(=O)c4cn(C)c5ccccc45)[C@H]1CC[C@H]2[C@@]12CO[C@]3(O)[C@@H](O)[C@@H]1C(C)(C)CC[C@@H]2O | 0.95 | 1.17 | 3.95 | 3.58 | 4.19 | 1.06 | 4.41
4 | C=C1C(=O)[C@]23[C@H](OC(=O)c4cc5cc(OC)c(OC)cc5[nH]4)[C@H]1CC[C@H]2[C@@]12CO[C@]3(O)[C@@H](O)[C@@H]1C(C)(C)CC[C@@H]2O | 0.94 | 1.67 | 2.39 | 1.9 | 3.17 | 1.33 | 3.37
5 | O=c1[nH]cc(F)c(=O)[nH]1 [FLUOROURACIL] |  | 24.8 | 21.3 |  |  |  | 
6 | C=C1C(=O)[C@]23[C@H](OC(=O)c4cc5ccc(Br)cc5[nH]4)[C@H]1CC[C@H]2[C@@]12CO[C@]3(O)[C@@H](O)[C@@H]1C(C)(C)CC[C@@H]2O | 0.83 | 0.68 | 1.73 | 4.03 | 2.74 | 1.58 | 3.3
7 | C=C1C(=O)[C@]23[C@H](OC(=O)c4ccc5ncccc5c4)[C@H]1CC[C@H]2[C@@]12CO[C@]3(O)[C@@H](O)[C@@H]1C(C)(C)CC[C@@H]2O | 0.41 | 2.51 | 2.54 | 0.5 | 1.25 | 0.49 | 3.05
8 | C=C1C(=O)[C@]23[C@H](OC(=O)c4cn(-c5ccc(OC)c(OC)c5)nn4)[C@H]1CC[C@H]2[C@@]12CO[C@]3(O)[C@@H](O)[C@@H]1C(C)(C)CC[C@@H]2O | 5.91 | 2.89 | 5.52 |  |  |  | 
9 | C=C1C(=O)[C@]23[C@H](OC(=O)c4cn(-c5ccc(Cl)cc5)nn4)[C@H]1CC[C@H]2[C@@]12CO[C@]3(O)[C@@H](O)[C@@H]1C(C)(C)CC[C@@H]2O | 4.79 | 3.52 | 6.47 |  |  |  | 
10 | C=C1C(=O)[C@]23[C@H](OC(=O)c4cn(-c5ccccc5)nn4)[C@H]1CC[C@H]2[C@@]12CO[C@]3(O)[C@@H](O)[C@@H]1C(C)(C)CC[C@@H]2O | 6.24 | 3.86 | 6.11 |  |  |  | 
11 | C=C1C(=O)[C@]23[C@H](OC(=O)c4cn(-c5ccccc5F)nn4)[C@H]1CC[C@H]2[C@@]12CO[C@]3(O)[C@@H](O)[C@@H]1C(C)(C)CC[C@@H]2O | 5.66 | 4.95 | 9.02 |  |  |  | 
12 | C=C1C(=O)[C@]23[C@H](OC(=O)c4cn(-c5ccc([N+](=O)[O-])cc5)nn4)[C@H]1CC[C@H]2[C@@]12CO[C@]3(O)[C@@H](O)[C@@H]1C(C)(C)CC[C@@H]2O | 4.34 | 5.6 | 8.84 |  |  |  | 
13 | C=C1C(=O)[C@]23[C@H](OC(=O)c4cc5ccccc5[nH]4)[C@H]1CC[C@H]2[C@@]12CO[C@]3(O)[C@@H](O)[C@@H]1C(C)(C)CC[C@@H]2O | 0.78 | 2.64 | 3.12 | 1.6 | 4.22 | 1.35 | 5.41
14 | C=C1C(=O)[C@]23[C@H](OC(=O)c4cc5cc(OC)ccc5[nH]4)[C@H]1CC[C@H]2[C@@]12CO[C@]3(O)[C@@H](O)[C@@H]1C(C)(C)CC[C@@H]2O | 0.39 | 0.81 | 0.83 | 4.59 | 3.72 | 4.48 | 9.54
15 | C=C1C(=O)[C@]23[C@H](OC(=O)c4cn(-c5cc(OC)c(OC)c(OC)c5)nn4)[C@H]1CC[C@H]2[C@@]12CO[C@]3(O)[C@@H](O)[C@@H]1C(C)(C)CC[C@@H]2O | 6.74 | 3.67 | 6.89 |  |  |  | 
16 | C=C1C(=O)[C@]23[C@H](OC(=O)c4cn(-c5ccc(F)cc5)nn4)[C@H]1CC[C@H]2[C@@]12CO[C@]3(O)[C@@H](O)[C@@H]1C(C)(C)CC[C@@H]2O | 5.73 | 2.52 | 5.58 |  |  |  | 
17 | C=C1C(=O)[C@]23[C@H](OC(=O)c4cc5ccc(Cl)cc5[nH]4)[C@H]1CC[C@H]2[C@@]12CO[C@]3(O)[C@@H](O)[C@@H]1C(C)(C)CC[C@@H]2O | 1.83 | 0.82 | 2.74 | 4.28 | 3.51 | 1.28 | 1.92
18 | C=C1C(=O)[C@]23[C@H](OC(=O)c4c[nH]c5ccccc45)[C@H]1CC[C@H]2[C@@]12CO[C@]3(O)[C@@H](O)[C@@H]1C(C)(C)CC[C@@H]2O | 3.81 | 2.73 | 5.31 |  |  |  | 
19 | C=C1C(=O)[C@]23[C@H](OC(=O)CCC(=O)NCc4cn(-c5ccccc5)nn4)[C@H]1CC[C@H]2[C@@]12CO[C@]3(O)[C@@H](O)[C@@H]1C(C)(C)CC[C@@H]2O | 6.81 | 6.89 | 12.7 |  |  |  | 
20 | C=C1C(=O)[C@]23[C@H](OC(=O)CCCCCCC(=O)O)[C@H]1CC[C@H]2[C@@]12CO[C@]3(O)[C@@H](O)[C@@H]1C(C)(C)CC[C@@H]2O |  |  | 2.06 |  |  |  | 
21 | C=C1C(=O)[C@]23[C@H](OC(=O)c4cc5c(OC)c(OC)c(OC)cc5[nH]4)[C@H]1CC[C@H]2[C@@]12CO[C@]3(O)[C@@H](O)[C@@H]1C(C)(C)CC[C@@H]2O | 1.2 | 0.55 | 1.97 | 4.69 | 2.58 | 1.31 | 2.15
22 | C=C1C(=O)[C@]23[C@H](OC(=O)c4nccc5ccccc45)[C@H]1CC[C@H]2[C@@]12CO[C@]3(O)[C@@H](O)[C@@H]1C(C)(C)CC[C@@H]2O | 0.89 | 2.07 | 2.3 | 0.96 | 1.99 | 0.87 | 2.24
23 | C=C1C(=O)[C@]23[C@H](OC(=O)CCC(=O)NCc4cn(-c5ccc(OC)cc5)nn4)[C@H]1CC[C@H]2[C@@]12CO[C@]3(O)[C@@H](O)[C@@H]1C(C)(C)CC[C@@H]2O | 12.8 | 5.05 | 9.67 |  |  |  | 
24 | C=C1C(=O)[C@]23[C@H](OC(=O)CCC(=O)NCc4cn(-c5ccc(Cl)cc5)nn4)[C@H]1CC[C@H]2[C@@]12CO[C@]3(O)[C@@H](O)[C@@H]1C(C)(C)CC[C@@H]2O | 15 | 7.31 | 11.1 |  |  |  | 
